In the library only some 9% were active in any assay of this set; here they are far more common.
AP complement = alternative complement pathway inhibitors, primary screen, biochemical, ELISA, human serum, orthogonally pooled compounds. 62,000 compounds, 0.08% hits. LPS-coated ELISA, C3 deposition; tested in compound mixtures. AID 1235, 2008. inhibition, % at 5 µM;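 active means inhibition above 30% in each of the two pooled mixtures holding the compound, so the lower value exceeds 30%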;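 further: 0% = serum in Mg-EGTA without compound and 100% = EDTA serum blank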
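Assay system: human serum alternative complement pathway, C3 deposition on LPS-coated wells; Dosing: 5 µM per compound in ten-compound mixtures; Detection: Anti-C3 ELISA, OD 450 nm; Buffer or medium: Mg2+-EGTA GVB++ buffer containing human serum at 1:15 dilution; Timing: 1 h at 37 °C; Replication: two different pools per compound.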
D1 allo mod = D1 CRE-luciferase signal change, two-sided – cell-based, HEK293 D1, dopamine EC30, D1 allosteric modulator project, primary screen; D(1A) dopamine receptor (Homo sapiens), P21728; B-score at 10 µM; 58,000 compounds, 5.9% hits; dopamine EC30 potentiation; actives deviate in either direction; AID 641, 2007;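 active means luminescence count or its row- and column-corrected plate score outside the 99.7% band of the plate's sample wells, on either side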
M1 agonist = M1 muscarinic receptor agonists, primary screen, CHO-M1 cells, Fluo-4 calcium, agonist mode. Fluo-4 calcium fluorescence; hits give high values. B-score at 10 µM. 64,000 compounds, 3% hits. AID 626, 2007;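 active means fluorescence rise, raw or as B-score row- and column-corrected plate score, outside the 99.7% band of its plate's samples, either direction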
mHtt clearance = clearance of mutant huntingtin inclusions, primary screen, imaging, HeLa Exon1htt(103Q)mCFP, confocal imaging | aggregate imaging; zero = plate's median compound well | inhibition, % at 1.5 µM | 47,000 compounds, 0.42% hits | AID 853, 2007;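 active means inhibition of aggregate fluorescence above about 70%, also judged a hit by eye on the cell image, limit read from the data, passing the limit was not always enough; inconclusive means no rule stated for this call; inactive means not judged a hit on image review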;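 further: cells exposed to compound for three days before fixation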
M1 antag = antagonists of rat M1 muscarinic receptor; CHO-M1 cells, Fluo-4 calcium, ACh EC80 antagonist mode; hits give low values; B-score at 10 µM; 64,000 compounds, 3.4% hits; AID 628, 2007;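 active means calcium fluorescence response, raw or row-and-column corrected B-score, differing from the plate sample mean either way at a set confidence level, mostly lower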
Target sequence (P08482 whole entry, looked up): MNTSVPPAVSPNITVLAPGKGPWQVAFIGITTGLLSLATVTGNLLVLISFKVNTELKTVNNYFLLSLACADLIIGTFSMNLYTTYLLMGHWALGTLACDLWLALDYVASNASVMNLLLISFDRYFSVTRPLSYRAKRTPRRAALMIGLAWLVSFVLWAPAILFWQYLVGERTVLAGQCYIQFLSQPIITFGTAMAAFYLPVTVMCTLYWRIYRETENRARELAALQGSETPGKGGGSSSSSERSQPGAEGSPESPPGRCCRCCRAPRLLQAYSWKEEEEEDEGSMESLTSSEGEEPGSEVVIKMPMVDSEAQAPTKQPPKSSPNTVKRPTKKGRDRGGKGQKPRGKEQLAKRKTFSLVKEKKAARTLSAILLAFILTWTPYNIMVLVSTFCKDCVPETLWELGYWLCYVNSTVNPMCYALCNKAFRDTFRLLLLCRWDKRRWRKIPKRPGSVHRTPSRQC
Numbers without * were called inactive; ? = inconclusive; / = not tested or not shown.

SMILES | AP complement | D1 allo mod | M1 agonist | mHtt clearance | M1 antag
CC(=O)Nc1ccc(S(=O)(=O)N2CCC(NC(=O)c3ccco3)CC2)cc1 | -25.8 | 0.0957 | 0.298 | / | 0.0159
CCn1nnc(-c2ccccc2NC(=O)c2cc(OC)cc(OC)c2)n1 | 0.1 | 0.98 | -0.39 | / | 0.375
Cc1ccc2nc(NC3=NCN(Cc4ccccc4)CN3)nc(C)c2c1 | 9.4 | -0.478 | 0.145 | / | -0.941
Cc1ccc2cc(CN(Cc3cccs3)C(=O)c3ccco3)c3nnnn3c2c1C | 7.6 | 3.67* | 1.7 | / | -0.307
COCCCNC(=O)c1cn(Cc2c(F)cccc2Cl)nn1 | 31.4 | -3.93* | 0.28 | -36.1 | 0.0921
O=C(O)C1Nc2c(C(=O)N3CCOCC3)cccc2C2C=CCC12 (centres undefined) | 4.3 | 2.26 | -0.236 | 0.4 | 1.81*
O=c1[nH]c(CN2CCN(CCO)CC2)nc2ccccc12 | / | -0.31 | -0.973 | 76.6* | -0.00893
O=C(O)C1CCCN1C(=O)Oc1ccccc1 (centres undefined) | 6.7 | -2.55* | -0.808 | 33.4 | 0.0744
Cn1c(=O)c2c(nc(Br)n2CCc2ccccc2)n(C)c1=O | 7.9 | -3.79* | -0.137 | 12.7 | -0.75
COc1ccc2cc(C3(C)NC(=O)NC3=O)ccc2c1 (centres undefined) | 3.9 | -0.791 | 0.373 | 2.9 | 2.36*
COc1ccccc1N1CCN(S(=O)(=O)Cc2ccccc2Cl)CC1 | 8.2 | -1.2 | 0.788 | -3.6 | 0.83
CCCS(=O)(=O)N1CCCC(C(=O)N2CCOCC2)C1 (centres undefined) | 0.9 | -0.26 | 0.19 | -60.1 | 0.0291
Cc1nn2cc(-c3ccccc3)nc2s1 | 6.8 | -3.88* | 1.39 | / | 1.21
CC1CCN(CC(=O)N2c3ccccc3CCc3ccccc32)CC1 | 9.5 | 0.539 | / | 30.7 | /
CC(C)C(CCN1C(=O)CCC1=O)C1CCOC(C)(C)C1 (centres undefined) | 1.7 | / | -0.312 | 17.6 | 0.248
OC(CN1C2=NCCN2c2ccccc21)c1ccc(Br)cc1 (centres undefined) | 10.1 | -5.03* | 0.0893 | -69.9 | -1.11
COC(=O)c1sc(S(=O)(=O)N2CCC(C)CC2)c(C(=O)OC)c1C | -0.4 | 3.35 | 0.0128 | -10.2 | 0.024
O=S(=O)(O)c1nnc2sc3ccccc3n12 | 1.4 | 0.332 | -0.458 | -48.4 | 0.0154
COc1ccc(C(c2nnnn2CCc2ccccc2)N2CCN(C)CC2)cc1OC (centres undefined) | 19.8 | -1.05 | -0.706 | / | 0.303
Cc1cc(C)n(C(=O)C(C)N2C(=O)c3ccccc3C2=O)n1 (centres undefined) | 7.9 | -0.754 | 2.04 | / | -1.07
O=c1c2c3nc4ccccc4nc3n(-c3ccc4c(c3)OCCO4)c2ncn1CC1CCCO1 (centres undefined) | 14.8 | 1.88 | -0.0131 | / | -1.76*
CCOc1ccc(C2CC(c3ccccc3)Nc3nc(N)nn32)cc1 (centres undefined) | / | / | -0.036 | / | 0.453
O=C(NCCOc1ccccc1)c1ccc2c(c1)OCO2 | 1.1 | -7.5* | 0.00083 | / | -0.214
Cc1cc(C)n(S(=O)(=O)c2cc(C(=O)O)c(Cl)cc2Cl)n1 | 11.0 | 1.93 | -1.33 | 59.6 | 2.27*
CCOC(=O)N1CCC(NS(=O)(=O)c2ccc3c(c2)oc(=O)n3C)CC1 | -7.1 | 0.0669 | -1.56 | 2.1 | -0.349
SMILES | AP complement | D1 allo mod | M1 agonist | mHtt clearance | M1 antag
COCCN(Cc1cc2cccc(C)c2n2nnnc12)C(=O)C(F)(F)F | 3.3 | 1.47 | 0.582 | 1.4 | 0.151
Cc1ccc(-c2nc(-c3ccccn3)no2)cc1Cl | 5.1 | -4.42* | -0.564 | / | -0.107
c1ccc(CN2CCC3(CC2)Nc2ccccc2CO3)cc1 | 5.8 | -1.19 | 17* | -35.6 | -2.84*
CCOc1cccc(C(=O)Nc2nnc(-c3ccco3)s2)c1 | 13.5 | -3.66* | -0.275 | 20.0 | 0.769
Cn1c(=O)c2c(-c3ccccc3)n(C3CCCCC3)cc2n(C)c1=O | 16.7 | 4.27 | 0.0795 | / | -0.176
Cn1c(=O)c2c3c(sc2n2c(SCC(=O)c4ccccc4)nnc12)COC(C)(C)C3 | / | / | -0.78 | / | -2.89*
O=c1c2c3nc4ccccc4nc3n(-c3ccc4c(c3)OCCO4)c2ncn1C1CCCC1 | -0.7 | -0.935 | 0.122 | / | 0.195
CCCN1Cc2cccc(C(=O)Nc3ccc(OC)c(OC)c3)c2C1=O | 8.9 | 3.8* | -0.806 | / | -0.496
CCCn1c(=O)c2ccccc2n2c(SCC(=O)c3ccccc3)nnc12 | 2.8 | 0.0174 | 2.29 | -16.9 | 2.51*
OC(CN1CCN(c2ccccn2)CC1)Cn1c2ccccc2c2ccccc21 (centres undefined) | 7.1 | -2.73* | -0.0464 | 4.7 | 0.338
CCOC(=O)C(C(=O)OCC)c1cc(Br)c2noc3c2c1C(=O)c1ccccc1-3 | -5.0 | -1.04 | 788* | -56.9 | -0.761
c1ccc(Sc2nc(N3CCCCC3)nc(N3CCCCC3)n2)nc1 | -7.9 | 0.346 | 0.482 | / | 2.1*
CC12CCC(C(=O)N3CCN(Cc4ccccc4)CC3)(OC1=O)C2(C)C (centres undefined) | 9.8 | 0.0163 | 0.368 | / | -0.262
Cc1ccnc(N2CCN(c3cc(C)c(C#N)c4nc5ccccc5n34)CC2)c1 | / | -0.0679 | 4.32 | / | -2.51*
C=CCOC(=O)C1=C(C)Nc2ncnn2C1c1cc(Br)ccc1F (centres undefined) | 10.4 | 0.23 | 0.947 | -19.6 | 0.299
Nc1cccc2c1C(=O)N(c1ccccc1)C2=O | 2.6 | 2.54 | 69.7* | / | -0.372
CCCCOc1ccc(C(=O)N2CCC(C)CC2)cc1 | 16.4 | -0.0605 | 0.667 | 29.4 | 0.0838
CCSC1=C(C#N)C(c2cccc(Br)c2)CC(=O)N1 (centres undefined) | 21.9 | 1.1 | 0.00244 | / | 10.6*
O=C(Cc1ccc(S(=O)(=O)N2CCOCC2)s1)Nc1ccc2c(c1)CCC2 | -0.5 | 0.0978 | -0.953 | 53.6 | -0.771
O=C(N1CCOCC1)N1CCN(Cc2ccccc2)CC1 | 13.3 | -1.15 | 0.405 | -54.3 | -0.744
CCOC(=O)c1sc(NC(=O)c2ccc(Br)o2)cc1C | -8.2 | -3.9* | 0.531 | ? | -0.663
CCCCn1nc(-c2ccccc2)c2nc3ccccc3nc21 | / | / | / | 73.9* | /
O=[N+]([O-])c1cccc(/C=N/Nc2cc(Cl)nc(-c3ccccc3)n2)c1 | / | / | / | -24.9 | /
COc1ccc(C(=O)Nc2cccc(OC)c2)cc1 | 16.3 | -3.71* | 0.0789 | 14.4 | -0.144
CCOC(=O)Cc1nnc(NC(=O)c2cccc(OCC)c2)s1 | 11.3 | 0.593 | -0.301 | 22.3 | -0.66
SMILES | AP complement | D1 allo mod | M1 agonist | mHtt clearance | M1 antag
CCOc1ccccc1NC(=O)N1CCCC1C(=O)Nc1ccc(NC(C)=O)cc1 (centres undefined) | -0.2 | -0.292 | 0.94 | -5.2 | 0.0152
Fc1ccc(Br)cc1C1C=C(c2ccc(Br)s2)Nc2ncnn21 (centres undefined) | 9.1 | 0.86 | 20.2* | / | -0.372
CN(C(=O)c1ccc(C#N)cc1)c1nnc(-c2ccccn2)s1 | / | / | / | 80.0* | /
Cc1ccc(NC(=O)CN(C)S(=O)(=O)c2cccc3nsnc23)cc1 | 2.5 | -5.36* | 0.459 | 12.0 | 0.591
COc1ccc(-c2cc3nc4c(c(N5CCC6(CC5)OCCO6)n3n2)CCCC4)cc1 | 15.3 | 3.71* | -0.189 | / | -0.761
CC(C)C(=O)Nc1cccc(C(=O)NCc2ccc3c(c2)OCO3)c1 | 9.4 | -0.647 | 0.384 | 9.7 | 0.24
COC(=O)c1ccsc1NC(=O)c1ccc2c(c1)OCCO2 | 7.7 | 3.79* | 1.44 | / | 0.284
CCc1nc(NCCN2CCOCC2)c2oc3ccccc3c2n1 | 2.0 | 3.17* | -0.0557 | / | -0.324

Source: PubChem BioAssay (several laboratories)
